From article PMC9089800 (RSC Advances, 2018) come the findings set out here.

For series [1], the system named is MCF7. In words: MTT growth inhibition / cytotoxicity assay, MCF7. Particulars: Homo sapiens, MCF7, 48 h, read-out: IC50 in μM MCF7, MTT, 48 h, 0–100 μM. Format: cell-based, human.
Series [2] relates to MCF10A. Description: cells. Format: cell-based. Particulars: 48 h.
Series [3] has as its system MCF7 cells. In words: Cell cycle analysis by FACS. The format is cell-based, human. Particulars: MCF7, 24 h; 30 μM of 9, 20 μM of 10. An outline of the steps: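 Cells seeded a day before; treated 24 h with test compound or DMSO vehicle (final DMSO <0.02%). Cells trypsinised, pelleted at 4 °C, fixed overnight at 4 °C in chilled 95% ethanol, and PBS-washed. Stained with propidium iodide plus RNase in PBS/2 mM MgCl2 for 20 min at 37 °C, then acquired by flow cytometry. Three repeats; mean sub-G1 population plotted.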
(In flow cytometry, cells or beads pass a laser one at a time.)

The subject of series [4] is MCF7 cells. In words: DNA fragmentation assay. The format is cell-based, human. Particulars: MCF7, 24 h; 30 μM of 9, 20 μM of 10.
The test system of series [5] is caspase 9. Description: Western blot for apoptotic pathway. Particulars: MCF7, 24 h; 30 μM of 9, 20 μM of 10. The format is cell-based, human. An outline of the steps:
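MCF7 cells exposed 24 h to DMSO vehicle or test compound. Lysed 20 min on ice in Tris pH 7.4/EDTA/NaCl/NaF/orthovanadate/0.5% Triton X-100, then cleared at 16000 × g at 4 °C. Protein quantified by Bradford; samples boiled in Laemmli buffer. SDS-PAGE, PVDF transfer, 3% milk/TBST block. Anti-caspase 9 overnight at 4 °C; HRP secondary; chemiluminescent detection.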
(In western blotting, separated proteins are transferred to a membrane and probed.)

Series [6] has as its system MCF7 cells. Description: Immunostaining. Particulars: IC50 concentration, 12 hours. Format: cell-based, human. In a few lines:
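Cells grown overnight as a monolayer on coverslips, then exposed to test compound for 12 h. Fixed in 3.7% formaldehyde for 20 min at room temperature in the dark. Permeabilised with 0.5% Tween-20 for 30 min, then blocked with 3% BSA. Stained 1 h with anti-α-tubulin, then 1 h with Alexa Fluor 594 secondary. DNA counterstained with Hoechst; mounted in DABCO/glycerol.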

The IC50 is the concentration needed to halve the response being measured.

A value given as a limit tells only on which side of the number the result lay.

In the case of `C=C1[C@@H]2[C@H]3OC(=O)[C@@H](CN[C@@H](C)c4ccccc4)[C@@H]3CCC(=C)[C@@H]2C[C@@H]1O` [Compound 4, (3R,3aS,6aR,8S,9aR,9bS)-8-Hydroxy-6,9-dimethylene-3-((((S)-1-phenylethyl)amino)methyl)decahydroazuleno[4,5-b]furan-2(3H)-one], in series [1], the IC50 is over 100 µM.

Take `C=C1[C@@H]2[C@H]3OC(=O)[C@@H](CN[C@H](C)c4ccccc4)[C@@H]3CCC(=C)[C@@H]2C[C@@H]1O` [Compound 6, (3R,3aS,6aR,8S,9aR,9bS)-8-Hydroxy-6,9-dimethylene-3-((((R)-1-phenylethyl)amino)methyl)decahydroazuleno[4,5-b]furan-2(3H)-one]: the IC50 in series [1] is over 100 µM.

Consider `C=C1[C@@H]2[C@H]3OC(=O)[C@@H](CN[C@@H](C)c4cccc5ccccc45)[C@@H]3CCC(=C)[C@@H]2C[C@@H]1OC(C)=O` [Compound 7, (3R,3aS,6aR,8S,9aR,9bS)-6,9-Dimethylene-3-((((S)-1-(naphthalen-1-yl)ethyl)amino)methyl)-2-oxododecahydroazuleno[4,5-b]furan-8-yl acetate], for which the IC50 in series [1] is over 100 µM. Regarding `C=C1[C@@H]2[C@H]3OC(=O)[C@@H](CN[C@@H](C)c4cccc5ccccc45)[C@@H]3CCC(=C)[C@@H]2C[C@@H]1O` [Compound 8, (3R,3aS,6aR,8S,9aR,9bS)-8-Hydroxy-6,9-dimethylene-3-((((S)-1-(naphthalene-1-yl)ethyl)amino)methyl)decahydroazuleno[4,5-b] furan-2(3H)-one], the IC50 in series [1] was determined as 75.8 ± 3 µM. For the compound `C=C1[C@@H]2[C@H]3OC(=O)[C@@H](CN[C@H](C)c4cccc5ccccc45)[C@@H]3CCC(=C)[C@@H]2C[C@@H]1O` [Compound 10, (3R,3aS,6aR,8S,9aR,9bS)-8-Hydroxy-6,9-dimethylene-3-((((R)-1-(naphthalen-1-yl)ethyl)amino)methyl)decahydroazuleno[4,5-b] furan-2(3H)-one], the IC50 in series [2] (Homo sapiens, MCF-10A, read-out: IC50 in μM MCF10A) is over 100 µM. Further, in series [2] (MTT), the “cytotoxic effect on normal breast epithelial MCF10A cells (in words)” value is “minimal cytotoxic effect”. In series [3], the “apoptotic (sub-G1) population” value is recorded as “significantly increased the apoptotic populations”. Moreover, the “fragmentation of genomic DNA (ladder on agarose gel)” value in series [4] is “substantial fragmented DNA ladder”. Further, the “apoptotic pathway (caspase 9 immunoblot)” value in series [5] is “cleavage of caspase 9”. In series [6], the “DNA fragmentation by Hoechst staining, tubulin morphology” value was “fragmented DNA”. With `C=C1[C@@H]2[C@H]3OC(=O)[C@@H](CN[C@H](C)C4CCCCC4)[C@@H]3CCC(=C)[C@@H]2C[C@@H]1O` [Compound 11, (3R,3aS,6aR,8S,9aR,9bS)-3-((((R)-1-Cyclohexylethyl)amino)methyl)-8-hydroxy-6,9-dimethylenedecahydroazuleno[4,5-b]furan-2(3H)-one], the IC50 in series [1] was over 100 µM.

Take `C=C1[C@@H]2[C@H]3OC(=O)[C@@H](CN[C@@H](C)C4CCCCC4)[C@@H]3CCC(=C)[C@@H]2C[C@@H]1O` [Compound 12, (3R,3aS,6aR,8S,9aR,9bS)-3-((((S)-1-Cyclohexylethyl)amino)methyl)-8-hydroxy-6,9-dimethylenedecahydroazuleno[4,5-b]furan-2(3H)-one]: the IC50 in series [1] is over 100 µM. In the case of `C=C1[C@@H]2[C@H]3OC(=O)[C@@H](CN4CCOCC4)[C@@H]3CCC(=C)[C@@H]2C[C@@H]1OC(C)=O` [Compound 17, (3R,3aS,6aR,8S,9aR,9bS)-6,9-Dimethylene-3-(morpholinomethyl)-2-oxododecahydroazuleno[4,5-b]furan-8-yl acetate], the IC50 in series [1] is over 100 µM.

With `C=C1[C@@H]2[C@H]3OC(=O)[C@@H](CN4CCOCC4)[C@@H]3CCC(=C)[C@@H]2C[C@@H]1O` [Compound 18, (3R,3aS,6aR,8S,9aR,9bS)-8-Hydroxy-6,9-dimethylene-3-(morpholinomethyl)decahydroazuleno[4,5-b]furan-2(3H)-one], in series [1], the IC50 is over 100 µM. For `C=C1[C@@H]2[C@H]3OC(=O)[C@@H](CN4CCCC4)[C@@H]3CCC(=C)[C@@H]2C[C@@H]1O` [Compound 19, (3R,3aS,6aR,8S,9aR,9bS)-8-Hydroxy-6,9-dimethylene-3-(pyrrolidin-1-ylmethyl)decahydroazuleno[4,5-b]furan-2(3H)-one], the half-maximal inhibitory concentration (IC50) in series [1] is over 100 µM. The same measure, in the same setting: then `C=C1[C@@H]2[C@H]3OC(=O)[C@@H](CN4CCCCC4)[C@@H]3CCC(=C)[C@@H]2C[C@@H]1O` [Compound 20, (3R,3aS,6aR,8S,9aR,9bS)-8-Hydroxy-6,9-dimethylene-3-(piperidin-1-ylmethyl)decahydroazuleno[4,5-b]furan-2(3H)-one], with over 100 µM; and `C=C1[C@@H]2[C@H]3OC(=O)[C@@H](COC)[C@@H]3CCC(=C)[C@@H]2C[C@@H]1O` [Compound 22, (3R,3aS,6aR,8S,9aR,9bS)-8-Hydroxy-3-(methoxymethyl)-6,9-dimethylenedecahydroazuleno[4,5-b]furan-2(3H)-one], with over 100 µM. The same measure, in the same setting: then `C=C1[C@@H]2[C@H]3OC(=O)/C(=C/c4ccc(C)cc4)[C@@H]3CCC(=C)[C@@H]2C[C@@H]1OC(C)=O` [Compound 23, (3aS,6aR,8S,9aR,9bS)-3-((E)-4-Methylbenzylidene)-6,9-dimethylene-2-oxododecahydroazuleno[4,5-b]furan-8-yl acetate], with over 100 µM. Same read-out and setting: then `C=C1[C@@H]2[C@H]3OC(=O)/C(=C/c4cccc(C(F)(F)F)c4)[C@@H]3CCC(=C)[C@@H]2C[C@@H]1OC(C)=O` [Compound 24, (3aS,6aR,8S,9aR,9bS)-6,9-Dimethylene-2-oxo-3-((E)-3-(trifluoro-methyl)benzylidene)dodecahydroazuleno[4,5-b]furan-8-yl acetate], with over 100 µM; and `C=C1[C@@H]2[C@H]3OC(=O)/C(=C/c4ccc(Cl)cc4)[C@@H]3CCC(=C)[C@@H]2C[C@@H]1OC(C)=O` [Compound 25, (3aS,6aR,8S,9aR,9bS)-3-((E)-4-Chlorobenzylidene)-6,9-dimethylene-2-oxododecahydroazuleno[4,5-b]furan-8-yl acetate], with over 100 µM. On to `C=C1[C@@H]2[C@H]3OC(=O)/C(=C/c4c(OC)cccc4[N+](=O)[O-])[C@@H]3CCC(=C)[C@@H]2C[C@@H]1OC(C)=O` [Compound 26, (3aS,6aR,8S,9aR,9bS)-3-((E)-2-Methoxy-6-nitrobenzylidene)-6,9-dimethylene-2-oxododecahydroazuleno[4,5-b]furan-8-yl acetate], for which the IC50 in series [1] is over 100 µM.

Regarding `C=C1[C@@H]2[C@H]3OC(=O)/C(=C/c4ccc(C)c([N+](=O)[O-])c4)[C@@H]3CCC(=C)[C@@H]2C[C@@H]1OC(C)=O` [Compound 27, (3aS,6aR,8S,9aR,9bS)-3-((E)-4-Methyl-3-nitrobenzylidene)-6,9-dimethylene-2-oxododecahydroazuleno[4,5-b]furan-8-yl acetate], the IC50 in series [1] was over 100 µM. `C=C1[C@@H]2[C@H]3OC(=O)/C(=C/c4ccc(NC(C)=O)c(C(F)(F)F)c4)[C@@H]3CCC(=C)[C@@H]2C[C@@H]1OC(C)=O` [Compound 28, (3aS,6aR,8S,9aR,9bS)-3-((E)-4-Acetamido-3-(trifluoromethyl)benzylidene)-6,9-dimethylene-2-oxododecahydroazuleno[4,5-b] furan-8-yl acetate]: the IC50 in series [1] was over 100 µM.

As to `C=C1[C@@H]2[C@H]3OC(=O)/C(=C/c4ccccc4C)[C@@H]3CCC(=C)[C@@H]2C[C@@H]1OC(C)=O` [Compound 29, (3aS,6aR,8S,9aR,9bS)-3-((E)-2-Methylbenzylidene)-6,9-dimethylene-2-oxododecahydroazuleno[4,5-b]furan-8-yl acetate], the IC50 in series [1] stood at 74 µM. Same read-out and setting: as for `C=C1[C@@H]2[C@H]3OC(=O)/C(=C/c4ccc(C(=O)OC)cc4)[C@@H]3CCC(=C)[C@@H]2C[C@@H]1OC(C)=O` [Compound 30, Methyl-4-((E)-((3aS,6aR,8S,9aR,9bS)-8-acetoxy-6,9-dimethylene-2-oxodecahydroazuleno[4,5-b]furan-3(2H)-ylidene)methyl)benzoate], the figure is over 100 µM; as for `C=C1[C@@H]2[C@H]3OC(=O)/C(=C/c4ccccc4[N+](=O)[O-])[C@@H]3CCC(=C)[C@@H]2C[C@@H]1OC(C)=O` [Compound 32, (3aS,6aR,8S,9aR,9bS)-6,9-Dimethylene-3-((E)-2-nitrobenzylidene)-2-oxododecahydroazuleno[4,5-b]furan-8-yl acetate], 36.5 µM. On the same count and under the same terms, then `C=C1[C@@H]2[C@H]3OC(=O)/C(=C/c4ccc(Cl)cc4[N+](=O)[O-])[C@@H]3CCC(=C)[C@@H]2C[C@@H]1OC(C)=O` [Compound 33, (3aS,6aR,8S,9aR,9bS)-3-((E)-4-Chloro-2-nitrobenzylidene)-6,9-dimethylene-2-oxododecahydroazuleno[4,5-b]furan-8-yl acetate], with over 100 µM; and `C=C1[C@@H]2[C@H]3OC(=O)/C(=C/c4ccc(C)cc4[N+](=O)[O-])[C@@H]3CCC(=C)[C@@H]2C[C@@H]1OC(C)=O` [Compound 34, (3aS,6aR,8S,9aR,9bS)-3-((E)-4-Methyl-2-nitrobenzylidene)-6,9-dimethylene-2-oxododecahydroazuleno[4,5-b]furan-8-yl acetate], with over 100 µM.
